How the values were obtained:
[1] = Dissolution profile in FaSSGF; format: physicochemical; details: FaSSGF pH 1.60, 37 °C
Summary of the method: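 Test compound stirred in 100 mL fasted-state simulated gastric fluid (HCl/NaCl, pH 1.60) at 37 °C and 150 rpm for 36 h. Dissolved drug quantified directly by UV absorbance at 208 nm (400–200 nm scan) against a reagent blank.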

[2] = Dissolution profile in PBS; format: physicochemical; details: PBS pH 7.40, 37 °C
Summary of the method: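 Powdered test compound dissolved in 100 mL PBS (pH 7.40) at 37 °C with constant stirring at 150 rpm for 48 h. Release followed by UV absorbance at 208 nm (scan 400–200 nm) against a reagent blank.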

Hydroxyapatite = format: binding; details: PBS pH 7.40, 37 °C
Summary of the method: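 20 mg synthetic hydroxyapatite incubated with 3 mL test compound in PBS (0.5 mg mL−1) at 37 °C for 0–11 d. Controls were compound alone and HA alone in PBS. Supernatant collected daily and centrifuged (1500 rpm, 8 min). Bound fraction derived from the fall in supernatant absorbance at 208 nm. Experimental groups done in duplicate.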

[3] = cited from earlier work
[4] = AlamarBlue cytotoxicity assay, MDA-MB-231; format: cell-based, human; details: human, MDA-MB-231 cells
Summary of the method: (§1)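 MDA-MB-231 cells grown in DMEM with 1% Pen-Strep and 10% FBS at 37 °C, 5% CO2. Seeded at 2.5 × 10^5 cell per mL, then preincubated 24 h. […] Read-out: 10% AlamarBlue in PBS, 4 h, fluorescence ex 560/em 590 nm, normalised to medium control (100%). IC50 by nonlinear regression; triplicates, mean, SD, %CV.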

[5] = system: human breast cancer MDA-MB-231 cell line; assay: AlamarBlue cytotoxicity assay, MDA-MB-231; format: cell-based; details: for IC50: Homo sapiens; for relative cell live (%RCL): MDA-MB-231, 15 μM
Summary of the method: as §1

[6] = system: normal osteoblast-like hFOB 1.19 cell line; assay: AlamarBlue cytotoxicity assay, hFOB 1.19; format: cell-based, human; details: for IC50: Homo sapiens
Summary of the method: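 hFOB 1.19 osteoblast-like cells grown in 1:1 DMEM:F-12 with 0.3 mg mL−1 G418 and 10% FBS at 34 °C, 5% CO2. Seeded at 2.5 × 10^5 cell per mL, then preincubated 24 h at 34 °C. Exposed 24, 48 or 72 h to two-fold dilutions (0–200 μM), or to 1.9–15 μM. Read-out: 10% AlamarBlue, 4 h, fluorescence 560/590 nm, relative to medium control. IC50 by nonlinear regression; triplicates.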

## O=P(O)(O)C(O)(Cn1ccnc1)P(=O)(O)O [ZOLE, zoledronate]
[1]
  time to reach maximum dissolution / equilibrium solubility: 3 h
[2]
  time to reach maximum dissolution / equilibrium solubility: 30 min
[2]; 150 rpm
  dissolution (ZOLE content released, maximum reached): 100%
Hydroxyapatite
  time to reach maximum binding to HA: 8 days
Hydroxyapatite; 0–11 d
  maximum binding to HA: 82%
Hydroxyapatite; in 1 d
  binding to HA: 15%
[3]
  bioavailability: < 1%
  maximum plasma concentration: 1 µM
[4]
  viability at 1.9 µM: ~100%
[5]; MDA-MB-231, 24 h
  IC50: > 200 µM
[5]; MDA-MB-231, 48 h
  IC50: > 200 µM
[5]; MDA-MB-231, 72 h
  IC50: 35 ± 4 µM
[5]; MDA-MB-231, 3.8 μM, time not stated (Fig. 9b)
  %RCL: ~100%
[5]; 48 h
  relative cell live (%RCL): 80 ± 2%
[5]; 72 h
  relative cell live (%RCL): 58 ± 2%
[6]; 24 h
  IC50: > 200 µM
[6]; 48 h
  IC50: 86 ± 3 µM
[6]; 72 h
  IC50: 49 ± 4 µM
[6]; hFOB 1.19, 3.8–15 μM, after 24, 48, and 72 h
  cell death (cell viability result in words): no significant cell death

— article PMC8978309 (Materials Advances, 2022)
